Tested on: U2OS
Assay: Multiplex assay against U2OS
Assay type: toxicity, cell-based
Conditions: human
Procedure, shortened: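 On a CQ1 microscope at 37°C and 5% CO2, live cells were imaged after compound addition. They had been stained at seeding with Hoechst33342, BioTracker Green Microtubule Cytoskeleton Dye, MitoTracker Red and Annexin V Alexa Fluor 680. CellPathfinder machine-learning gating assigned cells to Hoechst high-intensity objects or normal cells, normal cells to healthy, pyknosed or fragmented nuclei, and pyknosed cells to mitotic or apoptotic. Tubulin, mitochondrial-mass and membrane-permeability phenotypes are per cents of healthy-nucleus cells.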

[1] = 12 h, 1 µM, compound concentration 1 uM, replicate 1
[2] = 12 h, 1 µM, compound concentration 1 uM, replicate 2
[3] = 12 h, 10 µM, compound concentration 10 uM, replicate 1
[4] = 12 h, 10 µM, compound concentration 10 uM, replicate 2
[5] = 24 h, 1 µM, compound concentration 1 uM, replicate 1
[6] = 24 h, 1 µM, compound concentration 1 uM, replicate 2
[7] = 24 h, 10 µM, compound concentration 10 uM, replicate 1
[8] = 24 h, 10 µM, compound concentration 10 uM, replicate 2
[9] = 48 h, 1 µM, compound concentration 1 uM, replicate 1
[10] = 48 h, 1 µM, compound concentration 1 uM, replicate 2
[11] = 48 h, 10 µM, compound concentration 10 uM, replicate 1
[12] = 48 h, 10 µM, compound concentration 10 uM, replicate 2

CCC(=O)O[C@]1(C(=O)SCF)[C@H](C)C[C@H]2[C@@H]3C[C@H](F)C4=CC(=O)C=C[C@]4(C)[C@@]3(F)[C@@H](O)C[C@@]21C [FLUTICASONE PROPIONATE]
Population Apoptotic (%) [1]: 35%
Population Fragmented Nuclei (%) [1]: 8%
Population Healthy Nuclei (%) [1]: 81%
Population Hoechst High Intensity Objects (%) [1]: 5%
Population Membrane Permeable-Phenotype (%) [1]: 7%
Population Mitochondria Different-Phenotype (%) [1]: 7%
Population Mitotic Cells (%) [1]: 64%
Population Normal (%) [1]: 94%
Population Pyknosed Nuclei (%) [1]: 9%
Population Tubulin-Different-Phenotype (%) [1]: 10%
Total Cell Count [1]: 182
Population Apoptotic (%) [2]: 71%
Population Fragmented Nuclei (%) [2]: 4%
Population Healthy Nuclei (%) [2]: 78%
Population Hoechst High Intensity Objects (%) [2]: 12%
Population Membrane Permeable-Phenotype (%) [2]: 3%
Population Mitochondria Different-Phenotype (%) [2]: 9%
Population Mitotic Cells (%) [2]: 28%
Population Normal (%) [2]: 87%
Population Pyknosed Nuclei (%) [2]: 16%
Population Tubulin-Different-Phenotype (%) [2]: 9%
Total Cell Count [2]: 68
Population Apoptotic (%) [3]: 53%
Population Fragmented Nuclei (%) [3]: 14%
Population Healthy Nuclei (%) [3]: 72%
Population Hoechst High Intensity Objects (%) [3]: 9%
Population Membrane Permeable-Phenotype (%) [3]: 22%
Population Mitochondria Different-Phenotype (%) [3]: 47%
Population Mitotic Cells (%) [3]: 46%
Population Normal (%) [3]: 90%
Population Pyknosed Nuclei (%) [3]: 13%
Population Tubulin-Different-Phenotype (%) [3]: 48%
Total Cell Count [3]: 155
Population Apoptotic (%) [4]: 28%
Population Fragmented Nuclei (%) [4]: 8%
Population Healthy Nuclei (%) [4]: 81%
Population Hoechst High Intensity Objects (%) [4]: 8%
Population Membrane Permeable-Phenotype (%) [4]: 3%
Population Mitochondria Different-Phenotype (%) [4]: 37%
Population Mitotic Cells (%) [4]: 71%
Population Normal (%) [4]: 92%
Population Pyknosed Nuclei (%) [4]: 10%
Population Tubulin-Different-Phenotype (%) [4]: 35%
Total Cell Count [4]: 48
Population Apoptotic (%) [5]: 37%
Population Fragmented Nuclei (%) [5]: 4%
Population Healthy Nuclei (%) [5]: 86%
Population Hoechst High Intensity Objects (%) [5]: 3%
Population Membrane Permeable-Phenotype (%) [5]: 6%
Population Mitochondria Different-Phenotype (%) [5]: 5%
Population Mitotic Cells (%) [5]: 62%
Population Normal (%) [5]: 96%
Population Pyknosed Nuclei (%) [5]: 8%
Population Tubulin-Different-Phenotype (%) [5]: 6%
Total Cell Count [5]: 230
Population Apoptotic (%) [6]: 16%
Population Fragmented Nuclei (%) [6]: 3%
Population Healthy Nuclei (%) [6]: 84%
Population Hoechst High Intensity Objects (%) [6]: 11%
Population Membrane Permeable-Phenotype (%) [6]: 11%
Population Mitochondria Different-Phenotype (%) [6]: 11%
Population Mitotic Cells (%) [6]: 83%
Population Normal (%) [6]: 88%
Population Pyknosed Nuclei (%) [6]: 11%
Population Tubulin-Different-Phenotype (%) [6]: 20%
Total Cell Count [6]: 78
Population Apoptotic (%) [7]: 53%
Population Fragmented Nuclei (%) [7]: 17%
Population Healthy Nuclei (%) [7]: 61%
Population Hoechst High Intensity Objects (%) [7]: 9%
Population Membrane Permeable-Phenotype (%) [7]: 43%
Population Mitochondria Different-Phenotype (%) [7]: 24%
Population Mitotic Cells (%) [7]: 46%
Population Normal (%) [7]: 90%
Population Pyknosed Nuclei (%) [7]: 21%
Population Tubulin-Different-Phenotype (%) [7]: 41%
Total Cell Count [7]: 189
Population Apoptotic (%) [8]: 58%
Population Fragmented Nuclei (%) [8]: 5%
Population Healthy Nuclei (%) [8]: 78%
Population Hoechst High Intensity Objects (%) [8]: 8%
Population Membrane Permeable-Phenotype (%) [8]: 6%
Population Mitochondria Different-Phenotype (%) [8]: 31%
Population Mitotic Cells (%) [8]: 41%
Population Normal (%) [8]: 91%
Population Pyknosed Nuclei (%) [8]: 16%
Population Tubulin-Different-Phenotype (%) [8]: 25%
Total Cell Count [8]: 59
Population Apoptotic (%) [9]: 53%
Population Fragmented Nuclei (%) [9]: 4%
Population Healthy Nuclei (%) [9]: 89%
Population Hoechst High Intensity Objects (%) [9]: 2%
Population Membrane Permeable-Phenotype (%) [9]: 5%
Population Mitochondria Different-Phenotype (%) [9]: 10%
Population Mitotic Cells (%) [9]: 46%
Population Normal (%) [9]: 97%
Population Tubulin-Different-Phenotype (%) [9]: 8%
Total Cell Count [9]: 304
Population Apoptotic (%) [10]: 20%
Population Fragmented Nuclei (%) [10]: 1%
Population Healthy Nuclei (%) [10]: 93%
Population Hoechst High Intensity Objects (%) [10]: 8%
Population Membrane Permeable-Phenotype (%) [10]: 8%
Population Mitochondria Different-Phenotype (%) [10]: 12%
Population Mitotic Cells (%) [10]: 80%
Population Normal (%) [10]: 91%
Population Pyknosed Nuclei (%) [10]: 5%
Population Tubulin-Different-Phenotype (%) [10]: 19%
Total Cell Count [10]: 113
Population Apoptotic (%) [11]: 72%
Population Fragmented Nuclei (%) [11]: 13%
Population Healthy Nuclei (%) [11]: 67%
Population Hoechst High Intensity Objects (%) [11]: 6%
Population Membrane Permeable-Phenotype (%) [11]: 42%
Population Mitochondria Different-Phenotype (%) [11]: 18%
Population Mitotic Cells (%) [11]: 27%
Population Normal (%) [11]: 93%
Population Pyknosed Nuclei (%) [11]: 19%
Population Tubulin-Different-Phenotype (%) [11]: 38%
Total Cell Count [11]: 260
Population Apoptotic (%) [12]: 45%
Population Fragmented Nuclei (%) [12]: 4%
Population Healthy Nuclei (%) [12]: 85%
Population Hoechst High Intensity Objects (%) [12]: 3%
Population Membrane Permeable-Phenotype (%) [12]: 11%
Population Mitochondria Different-Phenotype (%) [12]: 14%
Population Mitotic Cells (%) [12]: 54%
Population Normal (%) [12]: 96%
Population Pyknosed Nuclei (%) [12]: 11%
Population Tubulin-Different-Phenotype (%) [12]: 22%
Total Cell Count [12]: 101
